# In ChEMBL document CHEMBL4513216, “Probing the Open Global Health Chemical Diversity Library for Multistage-Active Starting Points for Next-Generation Antimalarials” (ACS Infect Dis, 2020):
# Assay: Toxicity liver stage against HepG2, at 10uM
# Format: cell-based
# Set-up: test concentration 10 uM, cell line HepG2-A16-CD81EGFP
# Settings: human, HepG2-A16-CD81EGFP cells; read-out: INHIBITION
# In short: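 Uninfected HepG2-A16-CD81EGFP cells, 3 × 10^3 per well, 1536-well, plated on prespotted compound at 10 μM final, parasite-free screening media added to match infected plates; puromycin 10 μM positive, DMSO 0.5% negative; run in parallel with 48 h PbLuc assay at 37 °C, 5% CO2; viability by CellTiter-Glo luminescence, normalized to controls.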
row,Compound,cytotoxicity at 10 µM [%]
1,Cc1cc(O)nc(C2CN(CCO)CCO2)n1 (stereo not drawn),-27.8
2,CN1C[C@@H](F)[C@@H](OCc2nc3ccccc3n2C)C1,0.876
3,COCC(=O)N1CCC2(CCN(Cc3ccc(C)cc3)CC2)CC1,6.68
4,O=C(Nc1ccccc1)N1CCC2(CC(=O)N(c3ccsc3)C2)C1 (stereo not drawn),2.58
5,N[C@@H]1c2ccccc2C2(CCN(C(=O)c3ccc(Cl)cn3)CC2)[C@H]1O,-2.21
6,CCOCCCn1c(NC(=O)c2cnn(C)c2)nc2ccccc21,-12.1
7,CCc1ccc(CN2CCC3(CC2)C(=O)N(C)CCN3CC)cc1,-4.13
8,Cc1cc(CN2CCC(c3nccn3C(C)C)CC2)ccc1F,5.22
9,CC(=O)NC(C(=O)N(C)Cc1nnc2n1CCC2)C(C)C (stereo not drawn),-7.85
10,Cc1cccc(CN2CCc3ncnc(N4CCCC4)c3CC2)n1,-145
11,CCOc1ccccc1CCNC(=O)NCC(O)c1cccs1 (stereo not drawn),-4.47
12,COc1ccc(S(=O)(=O)Cc2cc(C)on2)cc1,7.55
13,COc1cc(N2CCC3(CC2)CC(N2CCN(C)CC2)CO3)ncn1 (stereo not drawn),-9.11
14,O=C(c1cnccn1)N1CCN2C[C@H](Oc3cccnc3)C[C@H]2C1,4.62
15,CCS(=O)(=O)N1CCC2(CCN(CC(=O)N(C)C)C2=O)CC1,5.68
16,CC(=O)N1CCCC1c1nnn2cc(Nc3ccccc3)ccc12 (stereo not drawn),12.2
17,Cc1cccc(C)c1CN1C(=O)CC2(CCSC2)C1=O (stereo not drawn),14.9
18,O[C@H]1COCCN(Cc2cccc(C(F)(F)F)c2)C1,-1.8
19,CCC(CC)C(=O)N1CCN(C)c2ncccc2C1,-3
20,COc1cc(F)ccc1-c1nc2c([nH]1)c(C1CC1)nn2C,-1.72
21,Cc1cnc(N2C(=O)CSC2c2ccc(F)cc2)s1 (stereo not drawn),-2.92

row,Compound,cytotoxicity at 10 µM [%]
1,COCC(C)(C#N)NC(=O)COc1ccccc1 (stereo not drawn),7.51
2,COc1cccc(CNCCc2cc(F)cc3c2OCOC3)c1OC,4.32
3,Cc1cc(CN2CCC(CNC(=O)c3nccc4ccccc34)C2)[nH]n1 (stereo not drawn),14.1
4,Cc1nn2cnnc2c(C)c1CCC(=O)Nc1nnc(C2CC2)s1,-2.89
5,CC1(C)CN(CC(F)(F)F)CCN1CC(N)=O,9.92
6,NC(=O)Cn1cc(NC(=O)NCCN2CCc3ccccc3C2)cn1,-9.52
7,O=C(NCc1ccccc1)NCC(O)c1cccc(F)c1 (stereo not drawn),-5.09
8,COCCNC(=O)Nc1ccc(CN2CCOC2=O)cc1,-4.62
9,CC(NC(=O)c1cc(-c2cccc(Cl)c2)no1)C(=O)N(C)C (stereo not drawn),-2.16
10,CC(CNCC1(S(C)(=O)=O)CCOCC1)c1ccc(F)cc1 (stereo not drawn),-5.06
11,CC(C)c1cc(N2CCC(N)CC2)n2nccc2n1,-18.1
12,Cc1cccc(N2CCC(NCc3cnc(C4CCC4)s3)CC2)n1,6.08
13,Cc1nc(CN2CCO[C@H]3CN(C(=O)c4ccncc4)C[C@H]32)cs1,-146
14,Cc1n[nH]c2c1C(c1ccc3c(c1)OCO3)SCC(=O)N2 (stereo not drawn),3.46
15,O=C(c1cccc(F)c1F)N1CCn2c(nnc2C(F)(F)F)C1,-8.22
16,c1ccc(OCc2noc(CN3CCN(C4CCCC4)CC3)n2)cc1,-6.66
17,O=C(Cc1ccccc1Cl)N1CCCC(n2cncn2)C1 (stereo not drawn),-11.1
18,CCN1CCN(C(C)CNC(=O)Nc2nc3ccccc3s2)CC1 (stereo not drawn),-2.32
19,O=C(NC1CCN(C2CC2)CC1)c1[nH]nc(C2CC2)c1Cl,2.64
20,Cc1ccc(C(=O)NCCS(=O)(=O)N2CCSCC2)n1C,-0.506
21,Cc1cc(CN2CC[C@H]3C[C@H](c4nc(C5CC5)cs4)O[C@@H]3C2)no1,-97.6

row,Compound,cytotoxicity at 10 µM [%]
1,Cc1cccc(NC(=O)[C@@H]2CCCN2Cc2nc3ccccc3o2)n1,-4.61
2,CCc1cnc(C)nc1NC(CC)c1cnn(C)c1 (stereo not drawn),-11.7
3,Cn1ncc2c(NCCOc3ccc(F)cc3)nc(C3CCCC3)nc21,6.1
4,CNC(=O)COc1cccc(CNC(=O)c2c(C)noc2C(C)C)c1,-2.8
5,Cc1cc(CN(CCO)Cc2cc(Br)ccc2F)no1,3.46
6,Cn1nc(COc2cccnc2)c2c1CCN(c1ncccn1)C2,-105
7,O=C1CC2(CCN(C(=O)c3csc(-c4ccccc4)n3)C2)C(=O)N1 (stereo not drawn),-1.25
8,Cc1cnn(CC(C)NCc2ccc(S(C)(=O)=O)cc2)c1 (stereo not drawn),4.62
9,NCC1Cc2cc(-c3cncc(C(=O)N4CCCCC4)n3)cc(F)c2O1 (stereo not drawn),-51.8
10,COCCN1CCC12CCN(C(=O)c1ccc(C)nc1)C2 (stereo not drawn),-102
11,CCC1c2ccsc2CCN1C(=O)NCc1ccc(C)nc1 (stereo not drawn),-3.75
12,Cc1nccc(N[C@H]2CN(CCS(C)(=O)=O)C[C@@H]2C2CC2)n1,0.34
13,COc1cc(F)c(C(C)NC(=O)c2cccnc2C)cc1OC (stereo not drawn),38
14,Cc1cc(-n2cncn2)ccc1C(=O)N(C)CC(F)(F)C(F)(F)F,-10.3
15,COc1ccc(C(=O)N2C[C@@H](C(=O)O)[C@H](c3ccccc3)C2)c(O)c1,-2.14
16,C1CCC(c2nc3c(c(N4CCN5CCCC5C4)n2)CCNCC3)C1 (stereo not drawn),-1.1
17,Cc1ccc(C)c(-n2cc(CN3CCOCC3)c(-c3ccccc3)n2)c1,13.1
18,CS(=O)(=O)N[C@H]1CN(C(=O)CCc2ccc(=O)[nH]n2)C[C@@H]1C1CC1,1.56
19,COCCN1CCC2(COCCN(Cc3ccc4c(c3)OCO4)C2)C1 (stereo not drawn),-0.234
20,CCc1ccc(CN2CCC3(CC2)CC(N2CCN(C)CC2)CO3)cc1 (stereo not drawn),-2.88
21,CN(C)c1ncc(-c2cccc(C(N)=O)c2)c(C2CNCCO2)n1 (stereo not drawn),-2.77

row,Compound,cytotoxicity at 10 µM [%]
1,COCCN(C)C(=O)Nc1cc2c(cc1SC)OCCO2,4.69
2,CO[C@H]1CN(Cc2nc3ccccc3n2C)CC[C@@]12CCCO2,2.5
3,NC(=O)c1ccc(NC(=O)N2CCN(c3cccs3)CC2)c(F)c1,1.97
4,O=C(O)c1ccc2c(CN3CCOCC3)c[nH]c2c1,4.91
5,Cc1cc(C)n(CC2CCCN2C(=O)c2ccc3ccccc3n2)n1 (stereo not drawn),-2.53
6,Cn1ccc2c(C(=O)NCCCS(C)(=O)=O)cccc21,-0.915
7,CN(Cc1cccnc1)CC1CNCc2nccn2C1 (stereo not drawn),-77.2
8,CCS(=O)(=O)c1ccc(N2CCC(N)CC2)cc1,-6.44
9,CC(C)c1cc(C(F)(F)F)n2nc(CCC(=O)O)nc2n1,5.97
10,CC1CCC(NCCNC(=O)c2cccs2)CC1 (stereo not drawn),-11.8
11,Cn1cc(CN2C[C@@H]3COC[C@@H](C(=O)N4CCCCO4)[C@@H]3C2)cn1,-1.57
12,CC(=O)N1CCCC2(CCN(Cc3ccc(Cl)c(F)c3)C2)C1 (stereo not drawn),9.58
13,O=C(NCc1cc[nH]n1)N1CCN(c2ncccn2)CC1,-3.29
14,c1csc(CCC2CCCCN2Cc2noc(C3CC3)n2)c1 (stereo not drawn),0.562
15,c1cncc(-c2noc(CN3CCOC(Cn4cccn4)C3)n2)c1 (stereo not drawn),-11.4
16,CN(Cc1ccoc1)C(=O)Cn1ncc(N(C)C)cc1=O,7.68
17,O=S(=O)(CC1CCCCO1)Nc1cnn(CC(F)F)c1 (stereo not drawn),-3.09
18,Cc1cc(C)nc(C2CCCNC2)n1 (stereo not drawn),9.85
19,CC(C)OCCN1CCN(C(=O)c2cc(-n3cccn3)ccn2)CC1,-0.158
20,CC(c1ccncn1)N(C)Cc1cc(O)c2cc(F)ccc2n1 (stereo not drawn),-2
